Activity calls are given as the source filed them. The rule behind the calls is not given here.
Experiments:
5'-nucleotidase [1] = target: T1, 5'-nucleotidase (Rattus norvegicus, UniProt P21588); assay: Inhibition of purified recombinant soluble rat CD73 expressed in Sf9 cells [3H]AMP as substrate incubated for 25 mins by scintillation counting method
T1 sequence (P21588 whole entry): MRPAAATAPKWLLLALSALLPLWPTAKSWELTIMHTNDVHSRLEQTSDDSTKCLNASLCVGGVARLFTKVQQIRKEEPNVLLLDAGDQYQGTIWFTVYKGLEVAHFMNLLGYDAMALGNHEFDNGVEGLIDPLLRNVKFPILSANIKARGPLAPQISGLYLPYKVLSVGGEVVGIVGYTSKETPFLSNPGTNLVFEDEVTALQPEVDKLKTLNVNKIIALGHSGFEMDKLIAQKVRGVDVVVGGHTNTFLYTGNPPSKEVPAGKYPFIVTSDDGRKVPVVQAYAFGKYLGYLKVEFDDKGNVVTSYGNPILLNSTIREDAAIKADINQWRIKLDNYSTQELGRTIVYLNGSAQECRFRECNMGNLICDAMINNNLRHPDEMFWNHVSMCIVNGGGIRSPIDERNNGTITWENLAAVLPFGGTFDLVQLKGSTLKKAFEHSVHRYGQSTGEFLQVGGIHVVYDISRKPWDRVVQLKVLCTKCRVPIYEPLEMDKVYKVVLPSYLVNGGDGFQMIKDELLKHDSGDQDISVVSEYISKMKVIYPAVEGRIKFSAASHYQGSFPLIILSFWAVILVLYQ
How it was run: (§1)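 Radiometric CD73 assay in 25 mM Tris, 140 mM NaCl, 25 mM NaH2PO4, pH 7.4. Enzyme per vial: rat CD73 1.63 ng, human CD73 0.365 ng, MDA-MB-231 membranes 7.4 ng protein. […] 25 min at 37 °C, shaking. Stopped with cold LaCl3/sodium acetate pH 4.0 to precipitate substrate. Filtrate counted by scintillation. Full curves; Ki from IC50 via Cheng–Prusoff.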

5'-nucleotidase [2] = target: T2, 5'-nucleotidase (Homo sapiens, UniProt P21589); assay: Inhibition of purified recombinant soluble human CD73 expressed in Sf9 cells [3H]AMP as substrate incubated for 25 mins by scintillation counting method; how it was run: as §1
T2 sequence (P21589 whole entry): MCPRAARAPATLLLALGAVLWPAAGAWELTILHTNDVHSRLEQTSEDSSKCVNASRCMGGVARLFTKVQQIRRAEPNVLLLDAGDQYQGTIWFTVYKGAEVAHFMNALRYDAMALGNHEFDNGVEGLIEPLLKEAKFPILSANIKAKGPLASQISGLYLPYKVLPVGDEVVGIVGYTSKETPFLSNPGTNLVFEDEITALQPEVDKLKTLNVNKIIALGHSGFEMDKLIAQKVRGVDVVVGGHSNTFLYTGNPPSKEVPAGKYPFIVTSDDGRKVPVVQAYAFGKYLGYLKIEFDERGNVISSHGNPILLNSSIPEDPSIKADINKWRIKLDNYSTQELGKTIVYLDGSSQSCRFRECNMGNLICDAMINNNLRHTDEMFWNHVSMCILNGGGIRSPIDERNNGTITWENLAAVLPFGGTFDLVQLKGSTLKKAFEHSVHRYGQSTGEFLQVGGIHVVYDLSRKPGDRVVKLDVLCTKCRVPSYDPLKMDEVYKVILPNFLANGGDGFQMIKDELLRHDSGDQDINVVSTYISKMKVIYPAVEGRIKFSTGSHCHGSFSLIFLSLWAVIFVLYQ

5'-nucleotidase [3] = target: T2, 5'-nucleotidase; assay: Inhibition of native CD73 in human MDA-MB-231 cell membrane preparations [3H]AMP as substrate incubated for 25 mins by scintillation counting method; type: cell membranes; how it was run: as §1
5'-nucleotidase [4] = target: T2, 5'-nucleotidase; assay: Inhibition of human CD73
5'-nucleotidase [5] = target: T1, 5'-nucleotidase; assay: Inhibition of rat CD73
How it was run: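 Recombinant soluble rat CD73 expressed in Sf9 insect cells (1.63 ng per vial). Buffer was 25 mM Tris, 140 mM NaCl, 25 mM NaH2PO4, pH 7.4. […] Stopped with LaCl3/sodium acetate pH 4.0 to precipitate unreacted substrate, then filtered; adenosine in the filtrate counted by scintillation. Ki derived from IC50 by Cheng–Prusoff.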

[6] = target: P2Y purinoceptor 1 (Homo sapiens) (UniProt P47900); assay: Activation of recombinant human P2Y1 receptor expressed in human 1321N1 cells assessed as stimulation of calcium mobilization at 10 uM by fluorescence based assay; type: functional, cell-based
P2Y purinoceptor 1 (Homo sapiens), sequence (P47900 whole entry): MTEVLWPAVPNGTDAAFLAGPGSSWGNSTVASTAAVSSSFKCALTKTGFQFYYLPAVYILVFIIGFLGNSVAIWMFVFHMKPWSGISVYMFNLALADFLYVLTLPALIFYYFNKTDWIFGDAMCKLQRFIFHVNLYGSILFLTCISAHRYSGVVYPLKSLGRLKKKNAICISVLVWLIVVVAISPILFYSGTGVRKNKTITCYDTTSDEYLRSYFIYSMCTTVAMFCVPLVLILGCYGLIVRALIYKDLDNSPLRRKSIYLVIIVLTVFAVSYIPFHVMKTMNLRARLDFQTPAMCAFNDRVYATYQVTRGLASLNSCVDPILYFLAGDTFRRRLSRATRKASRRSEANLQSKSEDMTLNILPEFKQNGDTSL

[7] = Metabolic stability in human blood plasma assessed as compound degradation at 200 uM incubated for 5 hrs at 37 degC by LC-MS analysis; type: ADME, cell-free; conditions: read-out: Drug degradation
How it was run: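 Human plasma from healthy donors added to aqueous compound solution, 200 μM final. Incubated at 37 °C for 5 h. Supernatants analysed by LC-MS as percentage of compound remaining over time. Three separate experiments, each in duplicate.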

[8] = Metabolic stability in rat liver microsomes assessed as compound degradation at 200 uM after 30 mins in presence of NADPH regenerative system at 37 degC by LC-MS analysis; type: ADME, Microsome; conditions: read-out: Drug degradation
How it was run: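 Rat liver microsomes (2 mg) incubated with compound at 200 μM in 2 mL at 37 °C for various times. Stopped with ice-cold acetonitrile and centrifuged. Supernatant analysed by LC-MS as percentage remaining. Three separate experiments in duplicate.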

[9] = target: P2Y purinoceptor 12 (Homo sapiens) (UniProt Q9H244); assay: Activation of recombinant human P2Y12 receptor expressed in CHOK1 cells assessed as stimulation of beta-arrestin recruitment at 10 uM incubated for 90 mins by luminescence based assay
P2Y purinoceptor 12 (Homo sapiens), sequence (Q9H244 whole entry): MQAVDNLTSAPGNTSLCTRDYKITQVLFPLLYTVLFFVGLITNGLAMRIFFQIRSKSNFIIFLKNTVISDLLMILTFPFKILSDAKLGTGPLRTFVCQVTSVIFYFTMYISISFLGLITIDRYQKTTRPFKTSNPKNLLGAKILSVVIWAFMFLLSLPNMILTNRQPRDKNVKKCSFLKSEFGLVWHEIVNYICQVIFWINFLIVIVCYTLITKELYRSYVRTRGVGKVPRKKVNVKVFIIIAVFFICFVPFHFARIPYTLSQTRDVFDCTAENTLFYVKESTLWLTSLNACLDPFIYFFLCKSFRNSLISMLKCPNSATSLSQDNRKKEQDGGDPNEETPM

[10] = target: T3, Ectonucleotide pyrophosphatase/phosphodiesterase family member 1 (Homo sapiens) (UniProt P22413); assay: Inhibition of human recombinant NPP1 at 10 uM using p-nitrophenyl thymidine monophosphate substrate incubated for 30 mins by colorimetry
T3 sequence (whole entry): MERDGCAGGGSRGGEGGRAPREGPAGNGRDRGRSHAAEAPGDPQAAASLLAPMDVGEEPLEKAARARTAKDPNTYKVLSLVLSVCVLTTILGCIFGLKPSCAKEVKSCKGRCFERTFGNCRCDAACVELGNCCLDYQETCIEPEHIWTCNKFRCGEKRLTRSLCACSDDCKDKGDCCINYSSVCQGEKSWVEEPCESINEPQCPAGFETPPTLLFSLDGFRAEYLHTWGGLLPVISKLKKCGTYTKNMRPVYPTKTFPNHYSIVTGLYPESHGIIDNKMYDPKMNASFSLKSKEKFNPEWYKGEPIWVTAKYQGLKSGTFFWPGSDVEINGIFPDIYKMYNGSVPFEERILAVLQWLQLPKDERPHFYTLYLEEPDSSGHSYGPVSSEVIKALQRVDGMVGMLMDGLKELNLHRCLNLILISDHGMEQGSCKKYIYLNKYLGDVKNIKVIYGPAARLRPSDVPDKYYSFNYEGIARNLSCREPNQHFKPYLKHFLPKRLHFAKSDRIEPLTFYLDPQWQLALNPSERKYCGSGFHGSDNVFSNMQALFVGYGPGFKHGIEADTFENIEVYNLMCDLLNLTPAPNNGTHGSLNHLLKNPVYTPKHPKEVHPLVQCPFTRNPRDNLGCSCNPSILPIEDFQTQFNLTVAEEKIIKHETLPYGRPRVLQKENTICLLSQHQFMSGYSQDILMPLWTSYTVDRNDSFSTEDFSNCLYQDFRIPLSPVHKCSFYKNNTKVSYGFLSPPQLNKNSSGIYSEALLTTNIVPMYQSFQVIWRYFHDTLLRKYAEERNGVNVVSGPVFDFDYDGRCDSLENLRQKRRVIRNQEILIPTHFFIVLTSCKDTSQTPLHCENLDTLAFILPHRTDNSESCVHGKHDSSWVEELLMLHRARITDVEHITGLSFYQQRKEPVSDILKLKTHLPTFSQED

Autotaxin (Homo sapiens) = Autotaxin (Homo sapiens) (UniProt Q13822); assay: Inhibition of human recombinant NPP2 at 10 uM using p-nitrophenyl thymidine monophosphate substrate incubated for 30 mins by colorimetry
[11] = target: T4, Ectonucleotide pyrophosphatase/phosphodiesterase family member 3 (Homo sapiens) (UniProt O14638); assay: Inhibition of human recombinant NPP3 at 10 uM using p-nitrophenyl thymidine monophosphate substrate incubated for 30 mins by colorimetry
T4 sequence (whole entry): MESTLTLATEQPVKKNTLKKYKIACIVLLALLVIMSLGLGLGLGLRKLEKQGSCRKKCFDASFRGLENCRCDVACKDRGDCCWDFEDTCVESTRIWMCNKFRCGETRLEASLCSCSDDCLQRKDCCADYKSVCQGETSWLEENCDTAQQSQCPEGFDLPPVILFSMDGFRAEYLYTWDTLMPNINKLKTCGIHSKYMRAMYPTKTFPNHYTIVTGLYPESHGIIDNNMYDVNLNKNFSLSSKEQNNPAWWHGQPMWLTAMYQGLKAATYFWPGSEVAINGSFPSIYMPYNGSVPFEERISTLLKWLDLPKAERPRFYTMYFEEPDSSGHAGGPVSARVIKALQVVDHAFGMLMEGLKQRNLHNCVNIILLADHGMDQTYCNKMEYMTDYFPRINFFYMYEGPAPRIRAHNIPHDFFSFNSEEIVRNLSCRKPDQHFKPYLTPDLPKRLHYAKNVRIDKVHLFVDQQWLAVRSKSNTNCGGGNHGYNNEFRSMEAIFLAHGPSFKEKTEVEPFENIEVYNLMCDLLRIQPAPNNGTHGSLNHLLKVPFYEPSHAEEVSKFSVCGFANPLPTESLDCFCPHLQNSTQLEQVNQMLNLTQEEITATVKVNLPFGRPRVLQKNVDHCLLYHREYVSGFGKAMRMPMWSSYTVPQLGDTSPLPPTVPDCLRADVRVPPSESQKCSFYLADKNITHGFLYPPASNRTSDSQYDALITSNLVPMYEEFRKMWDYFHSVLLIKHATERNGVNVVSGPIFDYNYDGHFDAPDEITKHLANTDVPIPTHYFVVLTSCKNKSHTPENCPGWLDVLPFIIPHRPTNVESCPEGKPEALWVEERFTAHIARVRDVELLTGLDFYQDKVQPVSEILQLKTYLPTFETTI

[12] = Selectivity index, ratio of Ki for inhibition of purified recombinant soluble rat CD73 expressed in Sf9 cells to Ki for inhibition of purified recombinant soluble human CD73 expressed in Sf9 cells
[13] = Metabolic stability in rat liver microsomes assessed as intact compound level at 200 uM after 2 hrs in presence of NADPH regenerative system at 37 degC by LC-MS analysis; type: ADME, Microsome; conditions: read-out: Stability
[14] = Drug metabolism in rat liver microsomes at 200 uM after 2 hrs in presence of NADPH regenerative system at 37 degC by LC-MS analysis; type: ADME, Microsome; conditions: read-out: Drug metabolism

| SMILES | Ki (5'-nucleotidase [1]) | Ki (5'-nucleotidase [2]) | Ki (5'-nucleotidase [3]) | Activity [6] | Activity [9] | inhibition [10] | inhibition (Autotaxin (Homo sapiens)) | inhibition [11] | other results |
| --- | --- | --- | --- | --- | --- | --- | --- | --- | --- |
| C=CCSc1nc(N)c2ncn([C@@H]3O[C@H](COP(=O)(O)CP(=O)(O)O)[C@@H](O)[C@H]3O)c2n1 | 65.7 nM | 61.9 nM | 65.4 nM |  |  |  |  |  |  |
| CN(Cc1ccccc1)c1nc(Cl)nc2c1ncn2[C@@H]1O[C@H](COP(=O)(O)CP(=O)(O)O)[C@@H](O)[C@H]1O |  |  |  |  |  |  |  |  | Ki (5'-nucleotidase [4]): 0.318 nM; Ki (5'-nucleotidase [5]): 0.746 nM |
| Nc1ncnc2c1ncn2[C@@H]1O[C@H](COP(=O)(O)CP(=O)(O)O)[C@@H](O)[C@H]1O [PHOSPHOMETHYLPHOSPHONIC ACID ADENOSYL ESTER] | 197 nM |  | 207 nM | Active | Active |  |  |  | metabolised at 5 h, 200 µM [7]: ≤ 50%; metabolised at 0.5 h, 200 µM [8]: 100% |
| Nc1nc(Cl)nc2c1ncn2[C@@H]1O[C@H](COP(=O)(O)CP(=O)(O)O)[C@@H](O)[C@H]1O | 18.6 nM | 5.93 nM | 4.57 nM | inactive | inactive | inactive | inactive | inactive |  |
| Nc1nc(N)c2ncn([C@@H]3O[C@H](COP(=O)(O)CP(=O)(O)O)[C@@H](O)[C@H]3O)c2n1 | 90.6 nM | 38.8 nM | 35.7 nM |  |  |  |  |  |  |
| Nc1nc(N2CCNCC2)nc2c1ncn2[C@@H]1O[C@H](COP(=O)(O)CP(=O)(O)O)[C@@H](O)[C@H]1O | 2290 nM | 184 nM | 238 nM |  |  |  |  |  | Ratio Ki [12]: 12.5 |
| Nc1nc(I)nc2c1ncn2[C@@H]1O[C@H](COP(=O)(O)CP(=O)(O)O)[C@@H](O)[C@H]1O | 15.1 nM | 3.59 nM | 3.33 nM |  |  | inactive | inactive | inactive | metabolised at 5 h, 200 µM [7]: < 25%; remaining at 2 h, 200 µM [13]: 100%; metabolised at 2 h, 200 µM [14]: < 40% |
| Nc1ncnc2c1ncn2[C@@H]1O[C@H](COP(=O)(O)OP(=O)(O)O)[C@@H](O)[C@H]1O |  |  |  | Active | Active |  |  |  |  |
| Nc1nc(=O)[nH]c2c1ncn2[C@@H]1O[C@H](COP(=O)(O)CP(=O)(O)O)[C@@H](O)[C@H]1O | 326 nM |  |  |  |  |  |  |  |  |
| Nc1nc(Cl)c2ncn([C@@H]3O[C@H](COP(=O)(O)CP(=O)(O)O)[C@@H](O)[C@H]3O)c2n1 | 268 nM | 23.6 nM | 32.2 nM | inactive | inactive | inactive | inactive | inactive | Ratio Ki [12]: 6.3 |
| NNc1nc(N)c2ncn([C@@H]3O[C@H](COP(=O)(O)CP(=O)(O)O)[C@@H](O)[C@H]3O)c2n1 | 116 nM | 15.5 nM | 15.4 nM |  |  |  |  |  | Ratio Ki [12]: 7.5 |
| Nc1nc(SCCC2CCCCC2)nc2c1ncn2[C@@H]1O[C@H](COP(=O)(O)CP(=O)(O)O)[C@@H](O)[C@H]1O | 56.6 nM | 46.9 nM | 49.1 nM | inactive | inactive | inactive | inactive | inactive |  |
| Nc1nc2c(ncn2[C@@H]2O[C@H](COP(=O)(O)CP(=O)(O)O)[C@@H](O)[C@H]2O)c(=O)[nH]1 [PHOSPHOMETHYLPHOSPHONIC ACID GUANOSYL ESTER] | 1110 nM | 410 nM | 255 nM |  |  |  |  |  |  |

Reference: ChEMBL document CHEMBL4402566, “2-Substituted α,β-Methylene-ADP Derivatives: Potent Competitive Ecto-5'-nucleotidase (CD73) Inhibitors with Variable Binding Modes” (J Med Chem, 2020)
